Source: paper PMC6939458 (Cancer cell, 2019)
Several values for one entry are separate records, joined by “and”; a condition that tells them apart may be missing. Identical values can stand only once. Values belong to the molecule of their own block, whether it stands above or below them.

What was measured:
MYC [1] = target: T1, MYC (Homo sapiens, UniProt P01106); assay: STD NMR, MYC; type: binding; settings: 975 phosphate analog 100 μM, G5 200 μM
How it was run: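 Buffer: 50 mM HEPES, 500 mM NaCl, 10 mM β-mercaptoethanol, 5% glycerol, 30 mM imidazole. Ligand spectra recorded with and without each protein individually.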
Target sequence in this assay (P01106 368-454): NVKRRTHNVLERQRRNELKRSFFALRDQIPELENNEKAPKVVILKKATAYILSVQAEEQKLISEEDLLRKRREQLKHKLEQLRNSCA

MYC [2] = target: T1, MYC; assay: Biotinylated compound pull down, MYC; type: binding; settings: for competition of MYC binding to Biotin-361: PC3 cell lysate, excess competitor
How it was run: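 Nuclear extract from PC3 cells prepared with a nuclear co-IP kit in low co-IP buffer at 150 mM NaCl final. Extract pre-cleared on streptavidin beads 1 hr at 4 °C. About 100 μg extract incubated overnight at 4 °C on a rotator with 1 to 10 μM biotinylated test compound, 10 μM D-biotin or DMSO. Recombinant MYC (0.5 μg) run the same way in buffer with 1% BSA, without pre-clearing. Bound MYC detected by Western blot. For competition, lysate pre-treated with competitor before biotin probe (5 μM).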
Target sequence in this assay (P01106 16-454): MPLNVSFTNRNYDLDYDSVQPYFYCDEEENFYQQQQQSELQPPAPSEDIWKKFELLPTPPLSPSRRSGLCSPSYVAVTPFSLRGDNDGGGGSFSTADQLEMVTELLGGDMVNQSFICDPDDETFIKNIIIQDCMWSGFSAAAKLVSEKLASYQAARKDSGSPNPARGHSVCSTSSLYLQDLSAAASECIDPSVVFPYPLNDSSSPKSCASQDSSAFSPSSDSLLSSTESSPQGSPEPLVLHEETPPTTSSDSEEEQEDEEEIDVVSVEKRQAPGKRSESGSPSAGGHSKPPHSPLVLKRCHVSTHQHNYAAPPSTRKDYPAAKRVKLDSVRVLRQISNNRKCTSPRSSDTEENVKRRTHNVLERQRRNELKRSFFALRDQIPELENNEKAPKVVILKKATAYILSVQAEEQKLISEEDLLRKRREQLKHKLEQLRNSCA

HIF-1α = HIF-1α (Homo sapiens, UniProt Q16665); assay: Biotinylated compound pull down, HIF-1α; type: binding; settings: cell lysates
How it was run: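 A biotin-conjugated test compound was used as bait. Nuclear complexes came from exponentially growing PC3 and P493–6 cells, extracted with a nuclear complex co-IP kit. The pull-down ran in low co-IP buffer with NaCl added to a final 150 mM.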

MYC [3] = target: T1, MYC; assay: Cellular thermal shift assay; type: cell-based; settings: PC3 cells
How it was run: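 PC3 cells (70–80% confluent; also PC3 stably expressing Flag-MYCT58A, puromycin 1.5 μg/ml selected) treated with test compound or DMSO for 30 min. Cells washed, resuspended in PBS with protease/phosphatase inhibitors plus the same compound dose, split into 7–10 aliquots (~1 million cells each), heated 2 min at graded temperatures, then 3 min room temperature. Lysates boiled 5 min at 90 °C; MYC quantified by Western blot densitometry to build melt curves.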
Target sequence in this assay (P01106 16-454): as above

MYC353–439 = MYC353–439 (Homo sapiens, UniProt P01106); assay: Fluorescence polarization competition assay against 10074-G5; type: binding
MYC [4] = assay: Western blot of MYC protein level, stability and phosphorylation in cells; type: cell-based, human; settings: 8 μM
How it was run: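 PC3 cells, or PC3 stably expressing Flag-MYC, Flag-MYCT58A or Flag-MYCS62A (lentiviral, 1.5 μg/ml puromycin selection), were used. For stability, cells were pretreated 3 hr with compound or DMSO, then given cycloheximide and harvested at time points. MYC, pT58, pS62, GSK3β and pGSK3β S9 were detected by western blot over a time course. Band intensities were densitometrically quantified.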

GSK3β-mediated MYC pT58 = GSK3β-mediated MYC pT58 (Homo sapiens, UniProt P01106); assay: In vitro kinase assay; type: biochemical; settings: 6 μM
How it was run: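 Phosphorylation reactions were run in kinase buffer (25 mM Tris-HCl pH 7.5, 5 mM β-glycerophosphate, 2 mM DTT, 0.1 mM sodium vanadate, 10 mM MgCl₂) at room temperature for 2 hr in total.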

[5] = tested on: MYC-dependent cancer cells; assay: Cell viability, MYC-dependent cancer cells; type: cell-based; settings: prostate cancer cells versus PC12, 5 days
How it was run: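 Cells were seeded at 1000 to 5000 per well in 96-well plates, depending on cell type. Viable cells were counted, or MTS absorbance was read at 490 nm, 2 to 7 days after treatment. MycCaP, PC3, LNCaP and P493–6 were grown in RPMI1640, SK-N-BE(2) in F12 and MV411 in IMDM, each with 10% heat-inactivated FBS and 1% penicillin-streptomycin.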

[6] = tested on: MYC transcriptional activity (E-box-luciferase); assay: E-box luciferase reporter assay in vitro; type: cell-based
How it was run: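 MycCaP cells stably carrying either MYC E-box-luciferase reporter or control mCherry-P2A-luciferase vector plated 10000 cells/well. Serial dilution of test compound added the next day; luminescence read by Steady-Glo after 4 hr treatment.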

[7] = Pharmacokinetics of 975 in CD-1 mice; settings: male, CD-1, mouse, in vivo, po
MycCaP tumor allografts = assay: MycCaP allograft/xenograft mouse model; type: in vivo
How it was run: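 Male FVB (allograft) or NSG (xenograft) mice, 6–8 weeks, ~25 g, acclimated >4 days. Injected s.c. in flanks with 1 × 10⁶ MycCaP E-box-luciferase cells in 100 μl Matrigel. Tumors followed by caliper ((length × width × width)/2) and by bioluminescent imaging after i.p. substrate injection. Body weight recorded. Tumor tissue assessed by H&E and immunofluorescence for Ki67, MYC pT58 and PD-L1.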

[8] = tested on: Lewis Lung Carcinoma (LLC1); assay: LLC1 allograft lung cancer mouse model; type: in vivo; settings: 100 mg/kg/day
How it was run: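 LLC1 cells (1 × 10⁶) in PBS:matrigel 1:1 were injected subcutaneously into the flanks of female C57BL/6 mice, aged 6–8 weeks. Mice were randomised 3 days after inoculation and given test compound i.p. as 50 mg/kg twice daily (100 mg/kg/day). Tumour growth and body weight were followed, n = 7 mice/group, mean ± SEM.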

MV-411 AML xenografts = assay: MV-411 AML xenograft; type: in vivo, mouse
How it was run: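 Immunodeficient mice were inoculated with 5×10⁶ MV-411 cells in PBS:matrigel 1:1. They were randomised by tumour volume at ~200 to 500 mm³ and dosed with vehicle, test compound, or test compound plus Ara-C, 5 days a week for 3 weeks. Calipers were read twice weekly and volume was taken as (length × width × width)/2. Body weight was monitored, n = 4 mice/group, mean ± SEM.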

[9] = Maximum tolerated dose / acute toxicity in mice; type: in vivo; settings: p.o., single dose at 50, 100, 250, 500 or 1000 mg/kg
[10] = 14-day toxicology in mice; type: in vivo, mouse; settings: 100 mg/kg daily for 14 days, analyzed one week later
MAX(S) = MAX(S) (Homo sapiens, UniProt P61244-2 1-151); assay: EMSA
[11] = MycCaP allograft, 100 mg/kg/day i.p. for 14 days

MYC353–439, sequence (P01106 368-454): as the sequence (P01106 368-454) above
GSK3β-mediated MYC pT58, sequence (P01106 16-454): as the sequence (P01106 16-454) above
HIF-1α, sequence (Q16665 whole entry): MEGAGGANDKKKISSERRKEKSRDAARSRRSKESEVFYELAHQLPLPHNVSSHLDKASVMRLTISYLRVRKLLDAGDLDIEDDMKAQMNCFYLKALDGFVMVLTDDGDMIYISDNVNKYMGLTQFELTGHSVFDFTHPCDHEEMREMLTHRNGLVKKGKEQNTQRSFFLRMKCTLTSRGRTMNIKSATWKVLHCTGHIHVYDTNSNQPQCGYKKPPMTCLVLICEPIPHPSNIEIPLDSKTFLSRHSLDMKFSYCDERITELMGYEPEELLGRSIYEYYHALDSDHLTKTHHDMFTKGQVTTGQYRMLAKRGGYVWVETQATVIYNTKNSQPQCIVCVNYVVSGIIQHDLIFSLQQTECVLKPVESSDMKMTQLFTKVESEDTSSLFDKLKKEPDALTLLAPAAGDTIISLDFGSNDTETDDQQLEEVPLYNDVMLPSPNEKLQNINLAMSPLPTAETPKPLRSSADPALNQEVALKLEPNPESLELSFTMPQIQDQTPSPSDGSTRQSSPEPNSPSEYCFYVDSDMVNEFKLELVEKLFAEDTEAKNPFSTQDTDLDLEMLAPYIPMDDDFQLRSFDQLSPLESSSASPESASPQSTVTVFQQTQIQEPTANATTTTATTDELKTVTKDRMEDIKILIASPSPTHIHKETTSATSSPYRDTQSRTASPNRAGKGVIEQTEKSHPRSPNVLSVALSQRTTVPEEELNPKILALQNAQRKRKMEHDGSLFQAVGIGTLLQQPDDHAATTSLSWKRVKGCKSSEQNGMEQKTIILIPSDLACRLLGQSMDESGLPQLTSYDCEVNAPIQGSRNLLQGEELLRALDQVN

binding to MYC by STD NMR (MYC [1]): bound to MYC
Molecule: O=P(O)(O)OCOc1ccc(-c2cc(C(F)(F)F)n[nH]2)c(O)c1-c1ccc(Cl)c(C(F)(F)F)c1 [975 phosphate analog, ((4’-chloro-6-hydroxy-3’-(trifluoromethyl)-5-(3-(trifluoromethyl)-1H-pyrazol-5-yl)-[1,1’-biphenyl]-2-yl)oxy)methyl dihydrogen phosphate]

pull down of recombinant MYC and endogenous MYC (MYC [2]; cell lysates): pulled down | pull down of HIF-1α (HIF-1α): not MAX or another bHLH protein HIF-1α
Molecule: Cn1nc(C(F)(F)F)cc1-c1ccc(OCCCNC(=O)CCOCCOCCOCCOCCOCCOCCNC(=O)CCCC[C@@H]2SCC3NC(=O)NC32)c(-c2cc(C(F)(F)F)cc(C(F)(F)F)c2)c1O (stereo partly drawn) [Biotin-361, N-(3-((6-hydroxy-5-(1-methyl-3-(trifluoromethyl)-1H-pyrazol-5-yl)-3’,5’-bis(trifluoromethyl)-[1,1’-biphenyl]-2-yl)oxy)propyl)-1-(5-((4S)-2-oxohexahydro-1H-thieno[3,4-d]imidazol-4-yl)pentanamido)-3,6,9,12,15,18-hexaoxahenicosan-21-amide]

pull down of MYC protein (MYC [2]; 10 μM, PC3 cells): pulled down MYC protein
Molecule: Cn1nc(C(F)(F)F)cc1-c1ccc(OCCNC(=O)CCOCCOCCOCCOCCNC(=O)CCCC[C@@H]2SCC3NC(=O)NC32)c(-c2cc(C(F)(F)F)cc(C(F)(F)F)c2)c1O (stereo partly drawn) [Biotin-975, N-(2-((6-hydroxy-5-(1-methyl-3-(trifluoromethyl)-1H-pyrazol-5-yl)-3’,5’-bis(trifluoromethyl)-[1,1’-biphenyl]-2-yl)oxy)ethyl)-1-(5-((4S)-2-oxohexahydro-1H-thieno[3,4-d]imidazol-4-yl)pentanamido)-3,6,9,12-tetraoxapentadecan-15-amide]

Molecule: Cn1nc(C(F)(F)F)cc1-c1ccc(OCc2ccc(Cl)cc2)c(-c2ccc(Cl)c(C(F)(F)F)c2)c1O [Compound 975, 4’-chloro-6-((4-chlorobenzyl)oxy)-3-(1-methyl-3-(trifluoromethyl)-1H-pyrazol-5-yl)-3’-(trifluoromethyl)-[1,1’-biphenyl]-2-ol]
MYC target engagement by CETSA (MYC [3]; 8 μM): confirmed MYC target engagement | Kd (MYC353–439): 2500 nM | MYC degradation and phosphorylation on T58 (MYC [4]): enhanced MYC degradation and phosphorylation on T58 | pT58 levels in in vitro kinase assay (GSK3β-mediated MYC pT58): directly increased GSK3β-mediated MYC pT58 | cell viability [5]: inhibited cell viability in a MYC-dependent manner | E-box-luciferase versus CMV-luciferase activity in vitro [6]: selectively suppressed E-box-luciferase activity | Cmax ([7]; 100 mg/kg): 41500 ng/mL and 74 µM | half-life ([7]; 100 mg/kg): 7 h | Cmax ([7]; 250 mg/kg): 54000 ng/mL and 96 µM | half-life ([7]; 250 mg/kg): 12 h | tumor inhibition, FVB versus NSG mice (MycCaP tumor allografts; 50 mg/kg twice daily, 3 days): more strongly than in immunodeficient NSG mice | pT58 and PD-L1 levels in tumor tissue (MycCaP tumor allografts; 100 mg/kg/day i.p. for 14 days): increased pT58 and PD-L1 levels | tumor growth, 975 alone (MycCaP tumor allografts; 100 mg/kg/day, 2 days on/2 days off): slowed tumor growth | tumor infiltration of immune cells (MycCaP tumor allografts; CD3+ T cells, B220+ B cells, NKp46+ NK cells, 100 mg/kg/day for 14 days): enhanced tumor infiltration of CD3+ T cells | survival (MycCaP tumor allografts; [11]): increased survival | tumor growth (MycCaP tumor allografts; [11]): significantly inhibited tumor growth | body weight [8]: no changes in body weight | tumor growth [8]: inhibited tumor growth | efficacy as a single agent (MV-411 AML xenografts; 50 mg/kg/day, 5 days a week): reduced efficacy as a single agent | body weight, combination with Ara-C (MV-411 AML xenografts; 975 50 mg/kg/day, Ara-C 20 mg/kg/day): no obvious impact on mouse body weight | tumor growth, combination with Ara-C (MV-411 AML xenografts; 975 50 mg/kg/day, Ara-C 20 mg/kg/day, 5 days a week): synergized with Ara-C | well tolerated single dose, acute toxicity [9]: up to 1000 mg/kg | gross and histological analysis of organs [10]: no obvious pathologic abnormalities | hematology, blood chemistry, kidney and liver function [10]: normal complete blood count and differential, normal blood chemistry, and normal kidney and liver function

thermal stability of MYC protein (CETSA) (MYC [3]; 30 min, 361 4–10 μM, G5 15–60 μM, 360 6 μM): significant thermal destabilization | competition of MYC binding to Biotin-361 (MYC [2]): competed | binding to MYC by STD NMR (MYC [1]): confirmed interaction
Molecule: O=[N+]([O-])c1ccc(Nc2ccccc2-c2ccccc2)c2nonc12 [Compound G5, reference compound]

competition of MYC binding to Biotin-361 (MYC [2]): competed
Molecule: Cn1nc(C(F)(F)F)cc1-c1ccc(OCOP(=O)(O)O)c(-c2cc(C(F)(F)F)cc(C(F)(F)F)c2)c1O [Phosphate-361, ((6-hydroxy-5-(1-methyl-3-(trifluoromethyl)-1H-pyrazol-5-yl)-3’,5’-bis(trifluoromethyl)-[1,1’-biphenyl]-2-yl)oxy)methyl dihydrogen phosphate]

B1: HEX E-box oligo (dsDNA)
DNA 1: CACCCGGTCACGTGGCCTACAC
DNA 2: GTGTAGGCCACGTGACCGGGTG
binding result (MAX(S)): no binding
